In data set [1] the test system is Rattus norvegicus. Put plainly: Antiinflammatory activity in Wistar rat model of LPS-induced uveitis assessed as reduction in infiltrating cells in aqueous humor at 10 ug/10ul/eye administered 24 hrs after LPS stimulation and measured after 1 hr by hemocytometry relative to control. To be noted: dose 10 µg. The data set is classed as functional.
In data set [2] the target is T1, 3',5'-cyclic-AMP phosphodiesterase 4B (Homo sapiens, UniProt Q07343). Briefly: Inhibition of human PDE4B using [3H]cAMP as substrate at 100 nM incubated for 5 mins followed by substrate addition and measured after 10 mins by scintillation proximity assay relative to control. To be noted: time 15.0 min. Summed up: (§1)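 Purified human PDE-4B2 in 50 mM Tris pH 7.4, 8.3 mM Mg2+, 1% DMSO final, enzyme converting 10–20% of substrate; 5 min pre-incubation at 37 °C, then 0.5 µM cAMP with ~50,000 cpm [3H]-cAMP for 10 min; stopped with yttrium silicate SPA beads containing 18 mM ZnSO4, read after >30 min settling. Background = no enzyme; IC50 from 8–10-point 4-parameter fit.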
T1 sequence (Q07343 whole entry): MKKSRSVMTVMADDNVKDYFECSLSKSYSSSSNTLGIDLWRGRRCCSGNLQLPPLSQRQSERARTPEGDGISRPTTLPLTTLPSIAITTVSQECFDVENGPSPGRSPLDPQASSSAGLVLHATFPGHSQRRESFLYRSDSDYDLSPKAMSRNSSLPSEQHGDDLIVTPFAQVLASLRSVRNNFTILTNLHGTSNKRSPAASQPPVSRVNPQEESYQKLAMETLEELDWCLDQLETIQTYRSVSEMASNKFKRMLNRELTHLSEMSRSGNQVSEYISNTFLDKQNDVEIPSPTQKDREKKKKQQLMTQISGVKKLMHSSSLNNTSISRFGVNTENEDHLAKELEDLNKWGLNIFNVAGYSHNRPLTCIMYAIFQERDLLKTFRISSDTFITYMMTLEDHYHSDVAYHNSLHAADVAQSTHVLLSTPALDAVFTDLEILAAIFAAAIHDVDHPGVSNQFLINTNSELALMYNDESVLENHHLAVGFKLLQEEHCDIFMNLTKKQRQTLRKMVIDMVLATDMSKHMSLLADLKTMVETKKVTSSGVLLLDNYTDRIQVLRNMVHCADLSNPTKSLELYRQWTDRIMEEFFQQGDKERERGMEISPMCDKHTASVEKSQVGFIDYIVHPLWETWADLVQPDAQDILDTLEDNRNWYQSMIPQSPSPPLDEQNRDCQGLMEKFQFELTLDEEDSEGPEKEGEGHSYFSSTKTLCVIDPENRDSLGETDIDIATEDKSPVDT

The target of data set [3] is T1, 3',5'-cyclic-AMP phosphodiesterase 4B. Briefly: Inhibition of human PDE4B using [3H]cAMP as substrate incubated for 5 mins followed by substrate addition and measured after 10 mins by scintillation proximity assay. Summed up:
as §1
For orientation: In a scintillation proximity assay essentially only radioactivity close to the scintillant gives light.

The test system of data set [4] is PBMC. Put plainly: Inhibition of PDE-4 in human PBMC assessed as LPS-induced TNFalpha production at 1000 nM incubated for 15 mins followed by LPS stimulation and measured after 18 hrs by ELISA relative to control. The following applies: time 1095.0 min. Summed up: (§2)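 PBMC isolated from healthy volunteers' blood in cell preparation tubes, suspended in RPMI; 0.5 million cells/well pre-incubated with compound 15 min at 37 °C, then stimulated with E. coli LPS (B4) 1 µg/mL for 18 h at 37 °C, 5% CO2; medium TNF-α measured by ELISA.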
(ELISA stands for enzyme-linked immunosorbent assay.)

Data set [5] concerns PBMC. Put plainly: Inhibition of PDE-4 in human PBMC assessed as LPS-induced TNFalpha production at 100 nM incubated for 15 mins followed by LPS stimulation and measured after 18 hrs by ELISA relative to control. The following applies: time 1095.0 min. A digest of the protocol:
as §2

Data set [6] can be described thus: Inhibition of PDE-4 in human PBMC assessed as LPS-induced TNFalpha production incubated for 15 mins followed by LPS stimulation and measured after 18 hrs by ELISA relative to control. Summed up:
as §2

Data set [7] is described as follows: Genotoxicity in Salmonella typhimurium TA100 in presence of rat liver S9 fraction at 0.039 to 5 mg by Ames test. The data set is classed as toxicity, subcellular, Salmonella enterica subsp. enterica serovar Typhimurium. The following applies: dose 0.039-5 mg. A digest of the protocol:
(§3)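 Ames reverse mutation test in S. typhimurium TA98 and TA100 with rat liver S9 activation, doses 0.039–5 mg/plate (eight levels); mutagenicity and cytotoxicity scored.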
For orientation: The Ames test detects mutagens through reverse mutation in bacteria.

A short description of data set [8]: Genotoxicity in Salmonella typhimurium TA98 in presence of rat liver S9 fraction at 0.039 to 5 mg by Ames test. It is filed as toxicity, subcellular, Salmonella enterica subsp. enterica serovar Typhimurium. The following applies: dose 0.039-5 mg. Summed up:
as §3

Data set [9] concerns Rattus norvegicus. Put plainly: Antiinflammatory activity in Sprague-Dawley rat model of LPS-induced COPD and asthma assessed as reduction in neutrophil influx in BALF at 10 mg/kg, po administered 30 mins before LPS stimulation and measured after 6 hrs relative to control. To be noted: time 6.5 hrs. It is filed as functional.
In data set [10] the test system is Mus musculus. Put plainly: Antiinflammatory activity in Swiss albino mouse model of LPS-induced sepsis assessed as reduction in TNFalpha production at 0.3 mg/kg, po administered 30 mins before LPS stimulation and measured after 90 min by ELISA relative to control. The data set is classed as functional. The following applies: 2 h, time 120 min. A digest of the protocol: (§4)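 Female Swiss albino mice fasted 20 h with water, dosed orally in 0.5% Tween 80/0.25% CMC sodium; vehicle-only controls. 500 µg E. coli LPS (B4) in PBS i.p. 30 min later; retro-orbital bleed 90 min post-LPS, blood held overnight at 4 °C, serum TNF-α by mouse ELISA; % inhibition.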

In data set [11] the test system is Mus musculus. Briefly: Antiinflammatory activity in Swiss albino mouse model of LPS-induced sepsis assessed as reduction in TNFalpha production at 1 mg/kg, po administered 30 mins before LPS stimulation and measured after 90 min by ELISA relative to control. To be noted: 2 h, time 120 min. It is filed as functional. Summed up: as §4
In data set [12] the test system is Mus musculus. Briefly: Antiinflammatory activity in Swiss albino mouse model of LPS-induced sepsis assessed as reduction in TNFalpha production at 3 mg/kg, po administered 30 mins before LPS stimulation and measured after 90 min by ELISA relative to control. The following applies: 2 h, time 120 min. The data set is classed as functional. A digest of the protocol: as §4

Data set [13] can be described thus: Tmax in Wistar rat at 10 mg/kg, po. It is filed as ADME, organism-based. The following applies: in vivo.
Data set [14] can be described thus: Cmax in Wistar rat at 10 mg/kg, po. The data set is classed as ADME, organism-based. Also on record: route oral, dose 10 mg/kg. To be noted: in vivo.
Data set [15] is described as follows: AUClast in Wistar rat at 10 mg/kg, po. It is filed as ADME, organism-based. Also on record: dose 10 mg/kg. The following applies: in vivo.
Data set [16] in a line: Half life in Wistar rat at 10 mg/kg, po. It is filed as ADME, organism-based. To be noted: in vivo.
Data set [17] is described as follows: Oral bioavailability in Wistar rat at 10 mg/kg. The data set is classed as ADME, organism-based. To be noted: in vivo.
Data set [18] is described as follows: Initial concentration in Wistar rat at 5 mg/kg, iv. It is filed as ADME, organism-based. The following applies: in vivo.
Data set [19] is described as follows: AUClast in Wistar rat at 5 mg/kg, iv. It is filed as ADME, organism-based. Also on record: dose 5 mg/kg. To be noted: in vivo.
A short description of data set [20]: Volume of distribution in Wistar rat at 5 mg/kg, iv. The data set is classed as ADME, organism-based. The following applies: in vivo.
Data set [21] in a line: Clearance in Wistar rat at 5 mg/kg, iv. To be noted: in vivo. The data set is classed as ADME, organism-based.
A short description of data set [22]: Half life in Wistar rat at 5 mg/kg, iv. The data set is classed as ADME, organism-based. The following applies: in vivo.
Data set [23] concerns Rattus norvegicus. Put plainly: Antiinflammatory activity in Sprague-Dawley rat model of LPS-induced COPD and asthma assessed as reduction in total cell count in BALF at 0.1 mg/kg, po administered 30 mins before LPS stimulation and measured after 6 hrs relative to control. It is filed as functional. The following applies: time 6.5 hrs.
The subject of data set [24] is Rattus norvegicus. Put plainly: Antiinflammatory activity in Sprague-Dawley rat model of LPS-induced COPD and asthma assessed as reduction in total cell count in BALF at 0.3 mg/kg, po administered 30 mins before LPS stimulation and measured after 6 hrs relative to control. The data set is classed as functional. The following applies: time 6.5 hrs.
The subject of data set [25] is Rattus norvegicus. Put plainly: Antiinflammatory activity in Sprague-Dawley rat model of LPS-induced COPD and asthma assessed as reduction in total cell count in BALF at 1 mg/kg, po administered 30 mins before LPS stimulation and measured after 6 hrs relative to control. The data set is classed as functional. The following applies: time 6.5 hrs.
Data set [26] concerns Rattus norvegicus. Briefly: Antiinflammatory activity in Sprague-Dawley rat model of LPS-induced COPD and asthma assessed as reduction in total cell count in BALF at 3 mg/kg, po administered 30 mins before LPS stimulation and measured after 6 hrs relative to control. It is filed as functional. To be noted: time 6.5 hrs.
The test system of data set [27] is Rattus norvegicus. Put plainly: Antiinflammatory activity in Sprague-Dawley rat model of LPS-induced COPD and asthma assessed as reduction in total cell count in BALF at 10 mg/kg, po administered 30 mins before LPS stimulation and measured after 6 hrs relative to control. The data set is classed as functional. The following applies: time 6.5 hrs.
Data set [28] relates to Rattus norvegicus. Briefly: Antiinflammatory activity in Sprague-Dawley rat model of LPS-induced COPD and asthma assessed as reduction in total cell count in BALF at 30 mg/kg, po administered 30 mins before LPS stimulation and measured after 6 hrs relative to control. The data set is classed as functional. The following applies: time 6.5 hrs.
Data set [29] concerns Rattus norvegicus. Put plainly: Antiinflammatory activity in Wistar rat model of LPS-induced uveitis assessed as reduction in infiltrating cells in aqueous humor at 0.1 mg/kg, po administered 24 hrs after LPS stimulation and measured after 1 hr by hemocytometry relative to control. It is filed as functional.
Data set [30] has as its system Rattus norvegicus. Briefly: Antiinflammatory activity in Wistar rat model of LPS-induced uveitis assessed as reduction in infiltrating cells in aqueous humor at 0.5 mg/kg, po administered 24 hrs after LPS stimulation and measured after 1 hr by hemocytometry relative to control. It is filed as functional.
In data set [31] the test system is Rattus norvegicus. Put plainly: Antiinflammatory activity in Wistar rat model of LPS-induced uveitis assessed as reduction in infiltrating cells in aqueous humor at 1 mg/kg, po administered 24 hrs after LPS stimulation and measured after 1 hr by hemocytometry relative to control. The data set is classed as functional.
The subject of data set [32] is Rattus norvegicus. Put plainly: Antiinflammatory activity in Wistar rat model of LPS-induced uveitis assessed as reduction in infiltrating cells in aqueous humor at 3 mg/kg, po administered 24 hrs after LPS stimulation and measured after 1 hr by hemocytometry relative to control. The data set is classed as functional.

`C[C@@H]1C[C@H]2[C@@H]3CCC4=CC(=O)C=C[C@]4(C)[C@@]3(F)[C@@H](O)C[C@]2(C)[C@@]1(O)C(=O)CO` [DEXAMETHASONE]: in the data set on Rattus norvegicus [1], the “inhibition (INH)” value was found to be 79.1%.

In the case of `O=C(NC1CCC(O)CC1)c1csc(-c2ccc(OC(F)F)c3oc4ccccc4c23)n1` (configuration not stated), the results for the inhibition (in [2]; in the data set on PBMC [4]; in the data set on PBMC [5]) were 65.3%, 93.8% and 77.7%, respectively. The figures for the IC50 in data set [3] and in data set [6] were 63.5 nM and 31 nM, respectively. The Activity result in [7] and in data set [8] was “Non-Toxic” each time. For the same molecule, the inhibition in vivo (usually the share of the control response that was lost under treatment) at 10 mg/kg came to 58% in the data set with Rattus norvegicus [9] and 75.2% in the data set with Rattus norvegicus [27]. In addition, the inhibition in vivo at 0.3 mg/kg in the data set with Mus musculus [10] is 16.4%; in the data set on Rattus norvegicus [24], 34.6%. Further, the inhibition in vivo at 1 mg/kg was found to be 34.2% with Mus musculus [11], 60.7% with Rattus norvegicus [25] and 90.3% in the data set with Rattus norvegicus [31]. For the same molecule, the inhibition in vivo at 3 mg/kg in the data set with Mus musculus [12] was 82.2%; in the data set on Rattus norvegicus [26], 70.9%; in the data set with Rattus norvegicus [32] it was 96.9%. For the same molecule, the Tmax – broadly, the time from dosing to the highest level – in data set [13] stood at 4.8 h. Besides, the Cmax (in general, the highest concentration seen after dosing) in data set [14] came out at 1400 ng/mL. The AUC(0-t) – broadly, exposure summed from dosing to a finite time, without extrapolation to infinity – in data set [15] was 11500 ng·h/mL; in data set [19], 13700 ng·h/mL. The half-life (as a rule, the time needed for the level to fall by half in the phase considered) in data set [16] is 5 h; in data set [22] it was 1.9 h. In addition, the bioavailability (as a rule, the share of a dose that reaches the circulation, judged against a reference dose that is usually intravenous) in data set [17] worked out at 42%. The same molecule displayed a C0 in data set [18] of 4000 ng/mL. In addition, the Vd (usually a proportionality between amount in the body and measured concentration, not a real space) in [20] turned out to be 1 L/kg. The clearance – broadly, the volume of plasma or blood freed of the substance per unit of time – in data set [21] is 6.67 mL/min/kg. The inhibition in vivo at 0.1 mg/kg was 52.8% in the data set with Rattus norvegicus [23] and 43.6% in the data set on Rattus norvegicus [29]. The inhibition in vivo at 30 mg/kg in the data set on Rattus norvegicus [28] stood at 78.7%. For the same molecule, the inhibition in vivo at 0.5 mg/kg in the data set on Rattus norvegicus [30] was found to be 54.4%.

For the origin of these results see ChEMBL document CHEMBL4715779, “In vivo effective dibenzo[b,d]furan-1-yl-thiazoles as novel PDE-4 inhibitors” (Bioorg Med Chem, 2016).
